Tests used:
Phosphodiesterase 1 [1] = molecular target: Phosphodiesterase 1 (Bos taurus, UniProt Q01061+P14100); test: Inhibitory activity against cyclic nucleotide phosphodiesterase in bovine heart carried out at 37 C with cAMP […] as substrate.; format: tissue-based
In short: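 Crude bovine heart phosphodiesterase containing protein activator and calcium. Assay used 1 µM cAMP substrate with separation of 5'-AMP on Dowex resin. Time and protein adjusted to keep hydrolysis under 25%. I50 interpolated from at least five inhibition values against log inhibitor concentration (10^-7 to 10^-4 M). Triplicate assays, 3-5 experiments, mean ± standard error.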

Phosphodiesterase 1 [2] = molecular target: T1, Phosphodiesterase 1 (Rattus norvegicus, UniProt Q63421+Q9EPR9+Q01066); test: Inhibition of Ca-dependent phosphodiesterase from Rat cerebral cortex using 1 uM cGMP; format: tissue-based
In short: (§1)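 Calcium-dependent enzyme from female Sprague-Dawley rat (200-250 g) cerebral cortex crude extract, taken by Sephadex G-200 gel filtration. Activity measured by polyacrylamide-boronate affinity gel chromatography with 1 µM cAMP or cGMP as substrate. Time and protein adjusted to keep hydrolysis under 25%. I50 interpolated from at least five inhibition values against log inhibitor concentration (10^-7 to 10^-4 M). Triplicate assays, 3-5 experiments, mean ± standard error.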

[3] = molecular target: T2, Phosphodiesterase 1 (Rattus norvegicus) (UniProt Q63421+Q9EPR9+Q01066); test: Inhibition of Ca-dependent phosphodiesterase from rat cerebral cortex with 1 uM cGMP without compound, after pre-incubation with 2 or 25 uM (negative control); format: functional, tissue-based; set-up: scale not given: the % may be the effect or the level left
In short: (§2)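 Purified calcium-dependent enzyme from rat cerebral cortex (Sephadex G-200 fraction) preincubated with inhibitor at the stated concentration. It was then diluted 1000-fold and assayed with 1 µM cGMP by polyacrylamide-boronate gel chromatography. Assays ran either without further drug or with drug re-added at the preincubation concentration. Activity was compared with enzyme preincubated without inhibitor.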

[4] = molecular target: T2, Phosphodiesterase 1 (Rattus norvegicus); test: Inhibition of Ca-dependent phosphodiesterase from rat cerebral cortex at 25 uM with 1 uM cGMP, after pre-incubation at 25 uM; format: functional, tissue-based; set-up: scale not given: the % may be the effect or the level left; in short: as §2
Phosphodiesterase 1 [5] = molecular target: T1, Phosphodiesterase 1; test: Inhibition of Ca-dependent phosphodiesterase from Rat cerebral cortex using 1 uM cAMP; format: tissue-based; in short: as §1
[6] = molecular target: T2, Phosphodiesterase 1 (Rattus norvegicus); test: Inhibition of Ca-dependent phosphodiesterase from rat cerebral cortex at 2 uM with 1 uM cGMP, after pre-incubation at 2 uM; format: functional, tissue-based; set-up: scale not given: the % may be the effect or the level left; in short: as §2

| SMILES | I50 (Phosphodiesterase 1 [1]) [µM] | I50 (Phosphodiesterase 1 [2]) [µM] | Activity [3] [%] | Activity [4] [%] | I50 (Phosphodiesterase 1 [5]) [µM] | Activity [6] [%] |
| --- | --- | --- | --- | --- | --- | --- |
| COc1cc2ccnc(-c3ccc(N(CCCl)CCCl)cc3)c2cc1OC | 5.2 | 15 | 100 | 45 | 7.3 |  |
| COc1cc2ccnc(Cc3ccc(NCCCl)cc3)c2cc1OC | 4.1 |  |  |  |  |  |
| COc1cc2ccnc(-c3ccc(N)cc3)c2cc1OC | 7.4 | 2.1 | 103 |  | 3.4 | 16 |
| COc1cc2ccnc(Cc3ccc(N(CCCl)CCCl)cc3)c2cc1OC | 5.3 |  |  |  |  |  |
| COc1ccc(Cc2nccc3cc(OC)c(OC)cc23)cc1OC [PAPAVERINE] | 8.8 | 21 |  |  | 12 |  |
| COc1cc2ccnc(-c3ccc(NCCCl)cc3)c2cc1OC | 3.5 | 12 | 102 |  | 2.9 | 21 |

More lines, now with the values ahead:

| I50 (Phosphodiesterase 1 [1]) [µM] | I50 (Phosphodiesterase 1 [2]) [µM] | Activity [3] [%] | Activity [4] [%] | I50 (Phosphodiesterase 1 [5]) [µM] | Activity [6] [%] | SMILES |
| --- | --- | --- | --- | --- | --- | --- |
| 8 |  |  |  |  |  | COC(=O)/C=C/C(=O)Nc1ccc(Cc2nccc3cc(OC)c(OC)cc23)cc1 |
| 7.7 |  |  |  |  |  | COc1cc2ccnc(Cc3ccc(N)cc3)c2cc1OC |
| 4 |  |  |  |  |  | COC(=O)/C=C\C(=O)Nc1ccc(Cc2nccc3cc(OC)c(OC)cc23)cc1 |
| 12 | 30 | 103 | 50 | 10 |  | C=CC(=O)Nc1ccc(-c2nccc3cc(OC)c(OC)cc23)cc1 |
| 10 |  |  |  |  |  | C=CC(=O)Nc1ccc(Cc2nccc3cc(OC)c(OC)cc23)cc1 |
| 14 | > 100 | 100 | 104 | 35 |  | COC(=O)/C=C/C(=O)Nc1ccc(-c2nccc3cc(OC)c(OC)cc23)cc1 |
| 5.3 | 1.1 | 99 |  | 1.7 | 14 | COC(=O)/C=C\C(=O)Nc1ccc(-c2nccc3cc(OC)c(OC)cc23)cc1 |
| 3.9 |  |  |  |  |  | COc1cc2ccnc(Cc3ccc(NC(=O)CCl)cc3)c2cc1OC |
| 5 | 6.8 | 105 |  | 2.3 | 19 | COc1cc2ccnc(-c3ccc(NC(=O)CCl)cc3)c2cc1OC |

— ChEMBL document CHEMBL1122433, “1-(4-Aminobenzyl)-and 1-(4-aminophenyl)isoquinoline derivatives: synthesis and evaluation as potential irreversible cyclic nucleotide phosphodiesterase inhibitors” (J Med Chem, 1983)
